≈ marks a conversion by molar mass, not a printed value. Calls of active or inactive are those of the source.

A short description of series [1]: Selectivity index, ratio of cytotoxicity against pig LLC-PK1 cells to IC50 for Cryptococcus neoformans ATCC 90113. The class given is toxicity, cell-based. To be noted: read-out: Selectivity Index.
Series [2] in a line: Selectivity index, ratio of cytotoxicity against african green monkey Vero cells to IC50 for Cryptococcus neoformans ATCC 90113. The format is toxicity, cell-based. To be noted: read-out: Selectivity Index.
Series [3] can be described thus: Selectivity index, ratio of cytotoxicity against human SKOV3 cells to IC50 for Cryptococcus neoformans ATCC 90113. The class given is toxicity, cell-based, SK-OV-3. To be noted: read-out: Selectivity Index.
Series [4] can be described thus: Selectivity index, ratio of cytotoxicity against human BT549 cells to IC50 for Cryptococcus neoformans ATCC 90113. The class given is toxicity, cell-based, BT-549. Conditions: read-out: Selectivity Index.
Series [5] is described as follows: Selectivity index, ratio of cytotoxicity against human KB cells to IC50 for Cryptococcus neoformans ATCC 90113. The format is toxicity, cell-based. Conditions: read-out: Selectivity Index.
Series [6] is described as follows: Selectivity index, ratio of cytotoxicity against human SK-MEL cells to IC50 for Cryptococcus neoformans ATCC 90113. The class given is toxicity, cell-based. Conditions: read-out: Selectivity Index.
Series [7] has as its system LLC-PK1. As to the kind of experiment: Cytotoxicity against pig LLC-PK1 cells assessed as cell viability after 48 hrs by neutral red uptake assay. The format is cell-based, Sus scrofa. Conditions: llc-pk1, 48 h. The method, boiled down:
(§1)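 Neutral red uptake assay on human cancer lines (SK-MEL, KB, BT-549, SK-OV-3) and noncancerous mammalian cells (VERO, LLC-PK1). Highest tested concentration was 10 µg/mL.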

Series [8] deals with Vero. The series is described as follows: Cytotoxicity against african green monkey Vero cells assessed as cell viability after 48 hrs by neutral red uptake assay. The format is cell-based. To be noted: chlorocebus sabaeus. The method, boiled down:
as §1

Series [9] concerns SK-OV-3. The series is described as follows: Cytotoxicity against human SKOV3 cells assessed as cell viability after 48 hrs by neutral red uptake assay. The class given is cell-based. Conditions: sk-ov-3, 48 h. The method, boiled down: as §1
In series [10] the test system is KB. As to the kind of experiment: Cytotoxicity against human KB cells assessed as cell viability after 48 hrs by neutral red uptake assay. The class given is cell-based. The method, boiled down: as §1
The test system of series [11] is BT-549. As to the kind of experiment: Cytotoxicity against human BT549 cells assessed as cell viability after 48 hrs by neutral red uptake assay. The format is cell-based. Conditions: bt-549, 48 h. The gist of the method:
as §1

Series [12] concerns SK-MEL. As to the kind of experiment: Cytotoxicity against human SK-MEL cells assessed as cell viability after 48 hrs by neutral red uptake assay. The class given is cell-based. The gist of the method:
as §1

Series [13] deals with Escherichia coli. The series is described as follows: Antibacterial activity against Escherichia coli ATCC 35218 assessed as growth inhibition after 16-20 hrs by CLSI method. The format is functional, organism-based.
Series [14] concerns Aspergillus fumigatus. As to the kind of experiment: Antifungal activity against Aspergillus fumigatus assessed as growth inhibition. The class given is functional, organism-based.
Series [15] concerns Pichia kudriavzevii. As to the kind of experiment: Antifungal activity against Candida krusei assessed as growth inhibition. The class given is functional, organism-based.
The test system of series [16] is Nakaseomyces glabratus. As to the kind of experiment: Antifungal activity against Candida glabrata assessed as growth inhibition. The format is functional, organism-based.
For series [17], the system named is Candida albicans. As to the kind of experiment: Antifungal activity against Candida albicans assessed as growth inhibition. The class given is functional, organism-based.
In series [18] the test system is Staphylococcus aureus. The series is described as follows: Antibacterial activity against methicillin-resistant Staphylococcus aureus ATCC 33591 assessed as growth inhibition after 16-20 hrs by CLSI method. The format is functional, organism-based. To be noted: for IC50: read-out: IC50.
The test system of series [19] is Staphylococcus aureus. As to the kind of experiment: Antibacterial activity against Staphylococcus aureus ATCC 29213 assessed as growth inhibition after 16-20 hrs by CLSI method. The class given is functional, organism-based.
The test system of series [20] is Cryptococcus neoformans. As to the kind of experiment: Antifungal activity against Cryptococcus neoformans ATCC 90113 assessed as growth inhibition after 70-74 hrs by CLSI method. The format is functional, organism-based. To be noted: Cryptococcus neoformans, ATCC 90113; for IC50: read-out: IC50.
Where [21] appears, read: Staphylococcus aureus, ATCC 33591.

In the case of `N[C@@H](Cc1c[nH]c2ccccc12)C(=O)N[C@@H](Cc1c[nH]c(-c2ccc(-c3ccccc3)cc2)n1)C(=O)NCc1ccccc1`, the selectivity ratio in [1], in series [2], in [3], in series [4], in [5] and in series [6] was greater than 18.5 throughout. For the same molecule, the Activity in [7], in [8], in [9], in series [10], in series [11] and in [12] was greater than 10 µg/mL each time. In addition, the “growth inhibition (GI)” value in series [13], in [14], in [15], in [16] and in series [17] was “inactive” throughout. The MBC in series [18] (setting [21]) and in [19] was 20 µg/mL (≈ 34.3 µM) throughout. Also, the MIC stood at 10 µg/mL (≈ 17.2 µM) in series [18] (setting [21]), 5 µg/mL (≈ 8.58 µM) in series [19] and 1.25 µg/mL (≈ 2.15 µM) in [20]. The results for the 50% inhibitory concentration (IC50) in series [18] (setting [21]), in series [19] and in series [20] were 4.31 µg/mL (≈ 7.4 µM), 2.6 µg/mL (≈ 4.46 µM) and 0.54 µg/mL (≈ 0.927 µM), respectively. Also, the minimum fungicidal concentration (MFC) in [20] is 1.25 µg/mL (≈ 2.15 µM).

For `CC(C)(C)OC(=O)N[C@@H](Cc1c[nH]c(-c2cccc3ccccc23)n1)C(=O)N[C@@H](CCCNC(=N)N)C(=O)NCc1ccccc1`, the selectivity ratio in series [1], in series [2], in [3], in [4], in series [5] and in series [6] was greater than 3.6 each time. In addition, the Activity in [7], in series [8], in [9], in series [10], in series [11] and in series [12] was greater than 10 µg/mL in each case. The “growth inhibition (GI)” value in series [13], in series [14], in series [15], in series [16] and in series [17] was “inactive” each time. Besides, the MBC entry in series [18] was “inactive”. Moreover, the figures for the minimum inhibitory concentration (MIC) in series [18] (setting [21]) and in series [20] were 20 µg/mL (≈ 31.9 µM) and 5 µg/mL (≈ 7.98 µM), respectively. Moreover, the IC50 was found to be 13.2 µg/mL (≈ 21.1 µM) in [18] (setting [21]), 16.4 µg/mL (≈ 26.1 µM) in series [19] and 2.79 µg/mL (≈ 4.45 µM) in series [20]. Also, the minimum fungicidal concentration (MFC) in [20] came out at 5 µg/mL (≈ 7.98 µM).

For the molecule `COC(=O)[C@H](CCCNC(=N)N)NC(=O)[C@@H](N)Cc1c[nH]c(-c2cccc3ccccc23)n1`, the selectivity ratio in series [1], in [2], in [3], in series [4], in series [5] and in [6] was greater than 7.3 throughout. Besides, the Activity in series [7], in series [8], in [9], in [10], in [11] and in series [12] was greater than 10 µg/mL in each case. For the same molecule, the “growth inhibition (GI)” value in [13], in [14], in [15], in [16] and in series [17] was “inactive” in each case. Further, the minimum fungicidal concentration (MFC) in [20] amounted to 2.5 µg/mL (≈ 5.54 µM). Also, in [20], the MIC was determined as 2.5 µg/mL (≈ 5.54 µM). For the same molecule, the IC50 in series [20] is 1.38 µg/mL (≈ 3.06 µM).
